Measurements taken from ChEMBL document CHEMBL1137637, “Quinuclidine derivatives as potential antiparasitics” (Antimicrob Agents Chemother, 2007).
Converted amounts (≈) assume the structure as drawn.

Experiments:
[1] = target: T1, Farnesyltransferase, putative (Leishmania major, UniProt Q4Q5W4); assay: Inhibition of Leishmania major recombinant squalene synthase expressed in Escherichia coli by liquid scintillation counter
T1 sequence (Q4Q5W4 whole entry): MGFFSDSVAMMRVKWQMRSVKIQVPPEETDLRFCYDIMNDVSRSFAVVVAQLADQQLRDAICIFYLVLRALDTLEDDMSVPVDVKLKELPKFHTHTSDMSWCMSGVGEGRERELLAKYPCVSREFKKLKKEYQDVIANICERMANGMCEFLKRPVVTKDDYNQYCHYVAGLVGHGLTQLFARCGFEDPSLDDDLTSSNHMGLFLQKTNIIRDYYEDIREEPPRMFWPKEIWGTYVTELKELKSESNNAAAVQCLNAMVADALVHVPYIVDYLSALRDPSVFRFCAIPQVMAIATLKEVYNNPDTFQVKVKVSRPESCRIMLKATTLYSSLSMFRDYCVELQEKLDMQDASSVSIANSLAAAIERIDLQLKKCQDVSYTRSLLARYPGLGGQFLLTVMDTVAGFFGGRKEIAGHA
How it was run: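 Soluble E. coli extract expressing L. major SQS truncated by 16 N-terminal and 40 C-terminal residues. Buffer: 50 mM phosphate pH 7.4, 20 mM MgCl2, 5 mM CHAPS, 1% Tween 80, 10 mM DTT, BSA, 0.25 mM NADPH, and a glucose-6-phosphate/G6PDH regenerating system. Substrate 0.5 μM radiolabelled farnesyl pyrophosphate. Squalene band counted by scintillation. IC50 from hyperbolic plot of five concentrations in duplicate, usually run twice.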

[2] = Inhibition of Leishmania mexicana squalene synthase
Leishmania amazonensis [3] = assay: Inhibition of sterol biosynthesis in Leishmania mexicana amazonensis promastigotes assessed as reduction in exogenous cholesterol level at 1 uM after 96 hrs by gas-liquid chromatography; format: functional; parameters: scale not given: the % may be the effect or the level left
How it was run: (§1)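 L. mexicana promastigotes exposed to compound for 96 h. Total lipids extracted and neutral sterols separated from polar lipids by silicic acid column chromatography. Sterols analysed by TLC and by quantitative capillary gas-liquid chromatography with mass spectrometry. Composition expressed as mass % of free sterols, compared with untreated control.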

Leishmania amazonensis [4] = assay: Inhibition of sterol biosynthesis in Leishmania mexicana amazonensis promastigotes assessed as reduction in endogenous episterol level at 1 uM after 96 hrs by gas-liquid chromatography; format: functional; parameters: scale not given: the % may be the effect or the level left; how it was run: as §1
Leishmania amazonensis [5] = assay: Inhibition of sterol biosynthesis in Leishmania mexicana amazonensis promastigotes assessed as reduction in endogenous 5-dehydro episterol level at 3 uM after 96 hrs by gas-liquid chromatography; format: functional; parameters: scale not given: the % may be the effect or the level left; how it was run: as §1
Leishmania amazonensis [6] = assay: Inhibition of sterol biosynthesis in Leishmania mexicana amazonensis promastigotes assessed as reduction in exogenous cholesterol level at 3 uM after 96 hrs by gas-liquid chromatography; format: functional; parameters: scale not given: the % may be the effect or the level left; how it was run: as §1
Leishmania amazonensis [7] = assay: Inhibition of sterol biosynthesis in Leishmania mexicana amazonensis promastigotes assessed as reduction in endogenous episterol level at 3 uM after 96 hrs by gas-liquid chromatography; format: functional; parameters: scale not given: the % may be the effect or the level left; how it was run: as §1
Leishmania amazonensis [8] = assay: Inhibition of sterol biosynthesis in Leishmania mexicana amazonensis promastigotes assessed as reduction in endogenous 5-dehydro episterol level at 1 uM after 96 hrs by gas-liquid chromatography; format: functional; parameters: scale not given: the % may be the effect or the level left; how it was run: as §1
[9] = target: T2, Farnesyltransferase, putative (Trypanosoma cruzi (strain CL Brener), UniProt Q4CXF7); assay: Inhibition of Trypanosoma cruzi squalene synthase
T2 sequence (Q4CXF7 whole entry): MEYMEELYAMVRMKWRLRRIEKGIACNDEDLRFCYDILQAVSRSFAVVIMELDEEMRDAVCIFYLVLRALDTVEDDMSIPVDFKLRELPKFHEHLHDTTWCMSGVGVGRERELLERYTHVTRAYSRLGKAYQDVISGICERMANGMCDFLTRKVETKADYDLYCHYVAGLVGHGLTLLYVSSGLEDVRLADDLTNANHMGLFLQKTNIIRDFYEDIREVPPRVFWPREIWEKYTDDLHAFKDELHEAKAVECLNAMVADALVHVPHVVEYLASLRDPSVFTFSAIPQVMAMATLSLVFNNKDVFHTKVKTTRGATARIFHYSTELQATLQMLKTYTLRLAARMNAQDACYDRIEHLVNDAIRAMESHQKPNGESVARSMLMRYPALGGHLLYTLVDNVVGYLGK

Trypanosoma cruzi = assay: Antitrypanosomal activity against trypomastigotes of Trypanosoma cruzi Tulahuen C2C4 containing lacZ gene in rat L6 cells after 4 days by chlorophenol red-beta-D-galactopyranoside/Nonidet assay; format: functional, organism-based; conditions: Tulahuen C2C4, L6, 96 h
How it was run: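 L-6 rat myoblasts seeded at 2,000 cells/well in RPMI 1640 with 10% FBS and 2 mM L-glutamine. After 24 h, 5,000 T. cruzi Tulahuen C2C4 lacZ trypomastigotes added with serial drug dilution. Incubated at 37°C in 5% CO2 for 4 days. CPRG/Nonidet substrate added and colour read at 540 nm after 2–4 h. IC50 from sigmoidal curve. Duplicate determinations.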

Leishmania amazonensis [10] = assay: Inhibition of sterol biosynthesis in Leishmania mexicana amazonensis promastigotes assessed as reduction in endogenous cholesta-5,7,24-trien-3beta-ol level at 3 uM after 96 hrs by gas-liquid chromatography; format: functional; parameters: scale not given: the % may be the effect or the level left; how it was run: as §1
Leishmania amazonensis [11] = assay: Inhibition of sterol biosynthesis in Leishmania mexicana amazonensis promastigotes assessed as reduction in exogenous cholesterol level at 10 uM after 96 hrs by gas-liquid chromatography; format: functional; parameters: scale not given: the % may be the effect or the level left; how it was run: as §1
Leishmania amazonensis [12] = assay: Antileishmanial activity against Leishmania mexicana amazonensis promastigotes by trypan blue exclusion method; format: functional, organism-based
How it was run: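 L. mexicana amazonensis promastigotes cultured in liver infusion-tryptose medium with lactalbumin and 10% FCS at 26°C, unagitated. Cultures started at 2 × 10⁶ cells/ml and drug added at 0.5–1 × 10⁷ cells/ml. Density counted by electronic particle counter and hemocytometer. Viability by trypan blue exclusion. Triplicate growth experiments.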

Leishmania donovani = assay: Antileishmanial activity against Leishmania donovani MHOM/ET/67/L82 axenic amastigotes after 72 hrs by resazurin assay; format: functional, organism-based; conditions: MHOM/ET/67/L82, 72 h
How it was run: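 L. donovani MHOM/ET/67/L82 amastigotes grown axenically at 37°C in synthetic minimal medium at pH 5.4 with 10% heat-inactivated FBS under 5% CO2. 1 × 10⁵ amastigotes per well with seven threefold dilutions, 30 to 0.041 μg/ml. After 72 h, resazurin added for 2–4 h more. Fluorescence read at ex 536/em 588 nm. IC50 taken from sigmoidal curve. Run in duplicate, with an independent repeat for actives.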

[13] = test system: Trypanosoma brucei rhodesiense; assay: Trypanocidal activity against Trypanosoma brucei rhodesiense STIB 900 bloodstream form after 72 hrs by resazurin assay; format: functional, organism-based; conditions: STIB 900, 72 h
How it was run: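 T. b. rhodesiense STIB 900 bloodstream forms in MEM with 2-mercaptoethanol and 15% heat-inactivated horse serum, with serial drug dilutions. Incubated 72 h at 37°C in 5% CO2. Resazurin added for 2–4 h more, fluorescence read at ex 536/em 588 nm. IC50 from sigmoidal curve. Duplicate, with an independent repeat for actives.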

Leishmania amazonensis [14] = assay: Inhibition of sterol biosynthesis in Leishmania mexicana amazonensis promastigotes assessed as reduction in endogenous cholesta-5,7,24-trien-3beta-ol level at 1 uM after 96 hrs by gas-liquid chromatography; format: functional; parameters: scale not given: the % may be the effect or the level left; how it was run: as §1
Leishmania amazonensis [15] = assay: Inhibition of sterol biosynthesis in Leishmania mexicana amazonensis promastigotes assessed as reduction in endogenous cholesta-7,24-dien-3beta-ol level at 3 uM after 96 hrs by gas-liquid chromatography; format: functional; parameters: scale not given: the % may be the effect or the level left; how it was run: as §1
L6 = assay: Cytotoxicity against rat L6 cells after 72 hrs by resazurin assay; format: cell-based; conditions: L6, 72 h
How it was run: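 L-6 cells seeded at 4 × 10⁴ cells/ml in RPMI 1640 with 10% FBS and 2 mM L-glutamine. After 24 h, medium replaced with serial drug dilution and incubated for 72 h at 37°C in 5% CO2. Resazurin added for 2–4 h, fluorescence read at ex 536/em 588 nm. IC50 from sigmoidal curve. Duplicate, with an independent repeat for actives.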

Leishmania amazonensis [16] = assay: Inhibition of sterol biosynthesis in Leishmania mexicana amazonensis promastigotes assessed as reduction in endogenous cholesta-7,24-dien-3beta-ol level at 1 uM after 96 hrs by gas-liquid chromatography; format: functional; parameters: scale not given: the % may be the effect or the level left; how it was run: as §1
Plasmodium falciparum = assay: Antiplasmodial activity after 48 hrs against chloroquine and pyrimethamine-resistant Plasmodium falciparum K1 in human erythrocytes by [3H]hypoxanthine uptake; format: functional, organism-based
How it was run: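 P. falciparum K1 in human red cells in RPMI 1640 with 5% Albumax, exposed to serial drug dilutions. Incubated 48 h at 37°C under reduced oxygen, then 0.5 μCi [³H]hypoxanthine per well for 24 h more. Cells harvested onto glass-fibre filters and counted by scintillation. Result expressed as % of untreated control, with IC50 from sigmoidal curve. Duplicate, plus an independent repeat for actives.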

| SMILES | IC50 [1] | Ki [2] | Activity (Leishmania amazonensis [3]) | Activity (Leishmania amazonensis [4]) | Activity (Leishmania amazonensis [5]) | Activity (Leishmania amazonensis [6]) | Activity (Leishmania amazonensis [7]) | Activity (Leishmania amazonensis [8]) | Ki [9] | IC50 (Trypanosoma cruzi) | Activity (Leishmania amazonensis [10]) | Activity (Leishmania amazonensis [11]) | MIC (Leishmania amazonensis [12]) | IC50 (Leishmania donovani) | IC50 [13] | Activity (Leishmania amazonensis [14]) | Activity (Leishmania amazonensis [15]) | IC50 (L6) | Activity (Leishmania amazonensis [16]) | IC50 (Plasmodium falciparum) |
| --- | --- | --- | --- | --- | --- | --- | --- | --- | --- | --- | --- | --- | --- | --- | --- | --- | --- | --- | --- | --- |
| OC1(c2ccc(-c3ccccc3)cc2)CN2CCC1CC2 (stereo not given) | 13 nM | 12 nM | 17.5% | 16.8% | 39.6% | 39.6% | 20.8% | 65.7% | 62 nM | – | – | – | – | – | – | – | – | – | – | – |
| OC[C@@H]1CC2CCN1C[C@@H]2C#Cc1ccc(-c2ccccc2)cc1 (stereo not given in full) | > 1000 nM | – | 10.3% | 4.4% | 33.7% | 25.2% | 9.3% | 36.4% | – | 5600 nM | 24.8% | >99% | 3 µM (≈ 0.952 µg/mL) | 18500 nM | 1200 nM | 41.7% | 7% | 10700 nM | 7.2% | 600 nM |
| OC[C@H]1CC2CCN1C[C@@H]2C#Cc1ccc(-c2ccccc2)cc1 (stereo not given in full) | > 1000 nM | – | 15.4% | 7.6% | 36% | 14% | 6.6% | 49.3% | – | 5800 nM | 32.7% | >99% | 10 µM (≈ 3.17 µg/mL) | 33700 nM | 500 nM | 20.1% | 10.7% | 11000 nM | 7.6% | 1400 nM |
